This passage reports Activity and Time results from ChEMBL document CHEMBL4392869, “Possible Biosynthetic Products and Metabolites of Kainic Acid from the Red Alga Digenea simplex and Their Biological Activity” (J Nat Prod, 2019).

Molecules are shown by their SMILES.

What all share (type): organism-based
Common to all, as to conditions: in vivo, icv_or_intrathecal

The nature of data set [1]: Toxicity in ddY mouse assessed as induction of adverse symptoms at 4.4 nmol dosed via intracerebroventricular injection. In outline:
(§1)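 Male ddY mice (11−13 g, 3 weeks old), three per compound. Doses, quantified by LC-MS against a weighed standard, were given in 10 μL water, injected slowly over 5 s into the ventricle: 2 mm lateral to the skull midline, 3 mm rostral to the anterior ear-base line, 3 mm deep. Water served as vehicle control. Death time and behavioural symptoms were recorded.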

A short description of data set [2]: Toxicity in ddY mouse assessed as death time at 4.4 nmol dosed via intracerebroventricular injection. In outline:
as §1

The nature of data set [3]: Toxicity in ddY mouse assessed as death time at 2.2 nmol dosed via intracerebroventricular injection. In outline: as §1
Data set [4] can be described thus: Toxicity in ddY mouse assessed as induction of sudden jumping at 2.2 nmol dosed via intracerebroventricular injection. In outline:
as §1

The nature of data set [5]: Toxicity in ddY mouse assessed as induction of scratching at 2.2 nmol dosed via intracerebroventricular injection. In outline: as §1
Data set [6] can be described thus: Toxicity in ddY mouse assessed as induction of spasms at 2.2 nmol dosed via intracerebroventricular injection. In outline:
as §1

A short description of data set [7]: Toxicity in ddY mouse assessed as induction of adverse symptoms at 2.2 nmol dosed via intracerebroventricular injection. In outline: as §1
Data set [8] in a line: Toxicity in ddY mouse assessed as induction of sudden jumping at 1.1 nmol dosed via intracerebroventricular injection. A digest of the protocol: as §1
A short description of data set [9]: Toxicity in ddY mouse assessed as induction of scratching at 1.1 nmol dosed via intracerebroventricular injection. In outline:
as §1

The nature of data set [10]: Toxicity in ddY mouse assessed as induction of spasms at 1.1 nmol dosed via intracerebroventricular injection. In outline: as §1
A short description of data set [11]: Toxicity in ddY mouse assessed as death time at 1.1 nmol dosed via intracerebroventricular injection. In outline: as §1

For the molecule `CC(C)=CCN[C@H](C(=O)O)[C@H](O)CC(=O)O` (relative stereo), the Activity result in [1] and in data set [2] was “Non-Toxic” in each case.
In the case of `CC(C)=CCN[C@@H](CCC(=O)O)C(=O)O`, the Activity entry in data set [1] and in data set [2] was “Non-Toxic” each time.
On to `C=C(C)[C@@]1(O)CN[C@H](C(=O)O)[C@H]1CC(=O)O`, for which the Activity entry in data set [3] was “Non-Toxic”; in data set [4] it was “Toxic”; in data set [5] it was “Toxic”; in [6] it was “Toxic”.
Take `C=C(C)[C@]1(O)CN[C@H](C(=O)O)[C@H]1CC(=O)O`: the Activity entry in data set [3] and in [7] was “Non-Toxic” throughout.
For `C=C(C)[C@H]1CN[C@H](C(=O)O)[C@H]1CC(=O)O` [KAINIC ACID], the Activity result in data set [8], in [9] and in data set [10] was “Toxic” in each case. Moreover, the Time in data set [11] lay in the range of 15 to 30 min.
